In ChEMBL document CHEMBL1158358, “Synthesis, antimicrobial and cytotoxic activities of some 5-arylidene-4-thioxo-thiazolidine-2-ones” (Eur J Med Chem, 2009):
Values after ≈ are worked out from the molar mass of the structure shown.

How the values were obtained:
Type in all cases: functional
HEp-2 [1] = experiment: Cytotoxicity against human Hep2 cells at 10 ug/mL after 72 hrs by MTT assay; details: HEp-2, 72 h, read-out: GI
In short: (§1)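 MTT antiproliferative assay. Cells were diluted to 10⁵ cells/mL in 96-well plates and preincubated for 24 h at 37 °C in humid 5% CO₂. Compounds or vincristine (reference) were then added. Formazan was dissolved and OD read at 540 nm, compared with medium-only control cells. Run in triplicate.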

Candida albicans [2] = experiment: Antimicrobial activity against Candida albicans UFPEDA 1007 after 48 hrs by twofold serial dilution technique; details: UFPEDA 1007, 48 h
In short: (§2)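 MIC was determined by twofold serial dilution. Bacteria were tested in plates at 10⁵ CFU/plate and read after 20 h. C. albicans was tested in tubes at 10³ CFU/tube and read after 48 h. All incubations were at 35 °C. Medium plus DMSO served as the negative control.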

Staphylococcus aureus [3] = experiment: Antimicrobial activity against multidrug-resistant Staphylococcus aureus H.C. 20489 isolate after 20 hrs by twofold serial dilution technique; details: H.C. 20489, 20 h
In short: (§3)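 Twofold serial dilution MIC in agar plates against Gram-positive strains and multidrug-resistant clinical isolates. Inoculum applied was 10⁵ CFU/plate. Plates with culture medium plus DMSO served as negative control. MIC was read after incubation at 35 °C for 20 h.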

Staphylococcus [4] = experiment: Antimicrobial activity against coagulase-negative Staphylococcus H.A.M. 278 isolate after 20 hrs by twofold serial dilution technique; details: H.A.M. 278, 20 h; in short: as §2
[5] = test system: Mycolicibacterium smegmatis; experiment: Antimicrobial activity against Mycobacterium smegmatis UFPEDA 71 after 20 hrs by twofold serial dilution technique; details: UFPEDA 71, 20 h; in short: as §2
Staphylococcus aureus [6] = experiment: Antimicrobial activity against multidrug-resistant Staphylococcus aureus H.C. 20981 isolate after 20 hrs by twofold serial dilution technique; details: H.C. 20981, 20 h; in short: as §3
NCI-H292 [7] = experiment: Cytotoxicity against human NCI-H292 cells at 1.25 ug/mL after 72 hrs by MTT assay; details: NCI-H292, 72 h, read-out: GI; in short: as §1
Enterococcus faecalis [8] = experiment: Antimicrobial activity against multidrug-resistant Enterococcus faecalis H.C. 21752 isolate after 20 hrs by twofold serial dilution technique; details: H.C. 21752, 20 h; in short: as §3
NCI-H292 [9] = experiment: Cytotoxicity against human NCI-H292 cells at 2.5 ug/mL after 72 hrs by MTT assay; details: NCI-H292, 72 h, read-out: GI; in short: as §1
Escherichia coli = experiment: Antimicrobial activity against Escherichia coli UFPEDA 224 at 300 ug/disk after 24 hrs by disk diffusion method; details: UFPEDA 224, 24 h, read-out: IZ
In short: (§4)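 Preliminary screen by disk diffusion. Paper disks (6 mm) holding 300 µg of compound were placed on agar plates inoculated with a standardized microbial suspension. DMSO-only disks served as negative controls. A mean inhibition zone below 7 mm was scored as no sensitivity. Values are means, n = 3.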

Micrococcus luteus [10] = experiment: Antimicrobial activity against Micrococcus luteus UFPEDA 06 at 300 ug/disk after 24 hrs by disk diffusion method; details: UFPEDA 06, 24 h, read-out: IZ; in short: as §4
Serratia marcescens = experiment: Antimicrobial activity against Serratia marcescens UFPEDA 398 at 300 ug/disk after 24 hrs by disk diffusion method; details: UFPEDA 398, 24 h, read-out: IZ; in short: as §4
Staphylococcus aureus [11] = experiment: Antimicrobial activity against multidrug-resistant Staphylococcus aureus H.C. 20794 isolate after 20 hrs by twofold serial dilution technique; details: H.C. 20794, 20 h; in short: as §3
Staphylococcus [12] = experiment: Antimicrobial activity against coagulase-negative Staphylococcus H.A.M. 338 isolate after 20 hrs by twofold serial dilution technique; details: H.A.M. 338, 20 h; in short: as §2
[13] = test system: Mycolicibacterium smegmatis; experiment: Antimicrobial activity against Mycobacterium smegmatis UFPEDA 71 at 300 ug/disk after 24 hrs by disk diffusion method; details: UFPEDA 71, 24 h, read-out: IZ; in short: as §4
Enterococcus faecalis [14] = experiment: Antimicrobial activity against multidrug-resistant Enterococcus faecalis H.C. 21944 isolate after 20 hrs by twofold serial dilution technique; details: H.C. 21944, 20 h; in short: as §3
Pseudomonas aeruginosa = experiment: Antimicrobial activity against Pseudomonas aeruginosa UFPEDA 39 at 300 ug/disk after 24 hrs by disk diffusion method; details: UFPEDA 39, 24 h, read-out: IZ; in short: as §4
Staphylococcus aureus [15] = experiment: Antimicrobial activity against multidrug-resistant Staphylococcus aureus H.C. 21036 isolate after 20 hrs by twofold serial dilution technique; details: H.C. 21036, 20 h; in short: as §3
HEp-2 [16] = experiment: Cytotoxicity against human Hep2 cells at 1.25 ug/mL after 72 hrs by MTT assay; details: HEp-2, 72 h, read-out: GI; in short: as §1
Staphylococcus aureus [17] = experiment: Antimicrobial activity against Staphylococcus aureus UFPEDA 01 at 300 ug/disk after 24 hrs by disk diffusion method; details: UFPEDA 01, 24 h, read-out: IZ; in short: as §4
Enterococcus faecalis [18] = experiment: Antimicrobial activity against Enterococcus faecalis UFPEDA 138 after 20 hrs by twofold serial dilution technique; details: UFPEDA 138, 20 h; in short: as §2
NCI-H292 [19] = experiment: Cytotoxicity against human NCI-H292 cells at 10 ug/mL after 72 hrs by MTT assay; details: NCI-H292, 72 h, read-out: GI; in short: as §1
Micrococcus luteus [20] = experiment: Antimicrobial activity against Micrococcus luteus UFPEDA 06 after 20 hrs by twofold serial dilution technique; details: UFPEDA 06, 20 h; in short: as §2
Bacillus subtilis [21] = experiment: Antimicrobial activity against Bacillus subtilis UFPEDA 16 after 20 hrs by twofold serial dilution technique; details: UFPEDA 16, 20 h; in short: as §2
NCI-H292 [22] = experiment: Cytotoxicity against human NCI-H292 cells at 5 ug/mL after 72 hrs by MTT assay; details: NCI-H292, 72 h, read-out: GI; in short: as §1
Bacillus subtilis [23] = experiment: Antimicrobial activity against Bacillus subtilis UFPEDA 16 at 300 ug/disk after 24 hrs by disk diffusion method; details: UFPEDA 16, 24 h, read-out: IZ; in short: as §4
Candida albicans [24] = experiment: Antimicrobial activity against Candida albicans UFPEDA 1007 at 300 ug/disk after 48 hrs by disk diffusion method; details: UFPEDA 1007, 48 h, read-out: IZ; in short: as §4
Staphylococcus aureus [25] = experiment: Antimicrobial activity against multidrug-resistant Staphylococcus aureus H.C. 21141 isolate after 20 hrs by twofold serial dilution technique; details: H.C. 21141, 20 h; in short: as §3
Staphylococcus aureus [26] = experiment: Antimicrobial activity against multidrug-resistant Staphylococcus aureus H.C. 20905 isolate after 20 hrs by twofold serial dilution technique; details: H.C. 20905, 20 h; in short: as §3
Enterococcus faecalis [27] = experiment: Antimicrobial activity against multidrug-resistant Enterococcus faecalis H.C. 24962 isolate after 20 hrs by twofold serial dilution technique; details: H.C. 24962, 20 h; in short: as §3
Staphylococcus aureus [28] = experiment: Antimicrobial activity against Staphylococcus aureus UFPEDA 01 after 20 hrs by twofold serial dilution technique; details: UFPEDA 01, 20 h; in short: as §3
HEp-2 [29] = experiment: Cytotoxicity against human Hep2 cells at 2.5 ug/mL after 72 hrs by MTT assay; details: HEp-2, 72 h, read-out: GI; in short: as §1
Enterococcus faecalis [30] = experiment: Antimicrobial activity against multidrug-resistant Enterococcus faecalis H.C. 24708 isolate after 20 hrs by twofold serial dilution technique; details: H.C. 24708, 20 h; in short: as §3
HEp-2 [31] = experiment: Cytotoxicity against human Hep2 cells at 5 ug/mL after 72 hrs by MTT assay; details: HEp-2, 72 h, read-out: GI; in short: as §1
Enterococcus faecalis [32] = experiment: Antimicrobial activity against Enterococcus faecalis UFPEDA 138 at 300 ug/disk after 24 hrs by disk diffusion method; details: UFPEDA 138, 24 h, read-out: IZ; in short: as §4

`O=C1NC(=S)/C(=C/c2cccc(Cl)c2)S1` gave an inhibition of growth at 10 µg/mL (HEp-2 [1]) of 18.8%, an MIC (Candida albicans [2]) of 32 µg/mL (≈ 125 µM) and an MIC (Staphylococcus aureus [3]) of 2 µg/mL (≈ 7.82 µM). For the same compound, the MIC (Staphylococcus [4]) was 16 µg/mL (≈ 62.6 µM), the MIC [5] was 16 µg/mL (≈ 62.6 µM) and the MIC (Staphylococcus aureus [6]) was 2 µg/mL (≈ 7.82 µM). The inhibition of growth at 1.25 µg/mL (NCI-H292 [7]) was 3.35%, the MIC (Enterococcus faecalis [8]) was 4 µg/mL (≈ 15.6 µM) and the inhibition of growth at 2.5 µg/mL (NCI-H292 [9]) was 11.2%. The zone of inhibition at 300 µg/disc (Escherichia coli) was < 7 mm, the zone of inhibition at 300 µg/disc (Micrococcus luteus [10]) was 29 mm and the zone of inhibition at 300 µg/disc (Serratia marcescens) was < 7 mm. For the same compound, the MIC (Staphylococcus aureus [11]) was 2 µg/mL (≈ 7.82 µM), the MIC (Staphylococcus [12]) was 2 µg/mL (≈ 7.82 µM) and the zone of inhibition at 300 µg/disc [13] was 24 mm. The MIC (Enterococcus faecalis [14]) was 4 µg/mL (≈ 15.6 µM), the zone of inhibition at 300 µg/disc (Pseudomonas aeruginosa) was < 7 mm and the MIC (Staphylococcus aureus [15]) was 2 µg/mL (≈ 7.82 µM). For the same compound, the inhibition of growth at 1.25 µg/mL (HEp-2 [16]) was -0.36%, the zone of inhibition at 300 µg/disc (Staphylococcus aureus [17]) was 31 mm and the MIC (Enterococcus faecalis [18]) was 8 µg/mL (≈ 31.3 µM). It also gave an inhibition of growth at 10 µg/mL (NCI-H292 [19]) of 30.9%, an MIC (Micrococcus luteus [20]) of 8 µg/mL (≈ 31.3 µM) and an MIC (Bacillus subtilis [21]) of 8 µg/mL (≈ 31.3 µM). For the same compound, the inhibition of growth at 5 µg/mL (NCI-H292 [22]) was 21.6%, the zone of inhibition at 300 µg/disc (Bacillus subtilis [23]) was 25 mm and the zone of inhibition at 300 µg/disc (Candida albicans [24]) was 13 mm. It also gave an MIC (Staphylococcus aureus [25]) of 8 µg/mL (≈ 31.3 µM), an MIC (Staphylococcus aureus [26]) of 2 µg/mL (≈ 7.82 µM) and an MIC (Enterococcus faecalis [27]) of 4 µg/mL (≈ 15.6 µM). The MIC (Staphylococcus aureus [28]) was 2 µg/mL (≈ 7.82 µM), the inhibition of growth at 2.5 µg/mL (HEp-2 [29]) was 5.44% and the MIC (Enterococcus faecalis [30]) was 4 µg/mL (≈ 15.6 µM). For the same compound, the inhibition of growth at 5 µg/mL (HEp-2 [31]) was 17.6% and the zone of inhibition at 300 µg/disc (Enterococcus faecalis [32]) was 22 mm.
